From ChEMBL document CHEMBL1121400, “Quantitative structure--activity correlations of rifamycins as inhibitors of viral RNA-directed DNA polymerase and mammalian alpha and beta DNA polymerases” (J Med Chem, 1980) come the findings set out here.

The nature of data set [1]: Ability to inhibit mouse alpha DNA polymerase. The method, boiled down: (§1)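 Enzyme in 50% glycerol, 1 mM dithiothreitol, 0.5 M KCl and 50 mM Tris-HCl pH 7.5 was premixed with inhibitor in 100% Me2SO and held on ice 10 min. Cocktail (MnCl2, KCl, NaF, BSA, [3H]dGTP, poly(2'-O-methylcytidylic acid)·d(pG)12-18) was then added. Incubation was 45 min at 37 °C.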
The nature of data set [2]: Partition coefficient (logP). The settings on record: octanol/water, logP.
Data set [3] addresses Gag-Pol polyprotein (Woolly monkey sarcoma virus) (UniProt P03359). The data set can be described thus: Inhibition of simian sarcoma virus reverse transcriptase. The method, boiled down: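 SSV-1 RNA-dependent DNA polymerase purified from tissue culture fluid of 71 AP1 cells. 50 µL reaction containing 20% glycerol, 1 mM DTT, BSA, Tris-HCl pH 7.5, MnCl2, KCl, NaF, [3H]dGTP and poly(2'-O-methylC)·d(pG)12-18. Compound in Me2SO is mixed with enzyme on ice for 10 min before the cocktail is added, then incubated 45 min at 37 °C. Radioactivity in product; 50% inhibitory concentration from triplicate dose–response curves spanning 10^-3 to 10^-7 M.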

Data set [4] addresses DNA polymerase beta (Mus musculus) (UniProt Q8K409). As to the kind of experiment: The logarithm of the reciprocal of the concentration which produces 50% inhibition of mammalian beta DNA polymerase. The method, boiled down: (§2)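 Mammalian α or β DNA polymerase in 100 µL reaction: enzyme in 50% glycerol, 1 mM DTT, 0.5 M KCl, Tris-HCl pH 7.5; Me2SO compound; cocktail with MnCl2, NaF, [3H]dGTP, poly(2'-O-methylC)·d(pG)12-18 template. Compound added first, then enzyme, then cocktail; 45 min at 37 °C. Product radioactivity, background-corrected against Me2SO controls; 50% concentration from triplicate five-dose curves, 10^-3–10^-7 M, expressed as log(1/C).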

Another data set deals with DNA polymerase beta (Mus musculus, UniProt Q8K409). As to the kind of experiment: Ability to inhibit mouse beta DNA polymerase. The method, boiled down: as §1
The target in another data set is Gag-Pol polyprotein (Woolly monkey sarcoma virus, UniProt P03359). As to the kind of experiment: Ability to inhibit simian sarcoma virus reverse transcriptase. The method, boiled down:
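Purified SSV-1 RNA-dependent DNA polymerase from 71 AP1 culture fluids, in 20% glycerol, 1 mM dithiothreitol, 1 mg/mL BSA and 50 mM Tris-HCl pH 7.5, was held 10 min on ice with inhibitor in Me2SO. Mn2+/[3H]dGTP cocktail with poly(2'-O-methylcytidylic acid)·d(pG)12-18 template was added, then 45 min at 37 °C. Background-corrected triplicate dose series; the 50% inhibition concentration was extrapolated.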

Data set [5] in a line: The logarithm of the reciprocal of the concentration which produces 50% inhibition of mammalian alpha DNA polymerase. The method, boiled down: as §2

Gag-Pol polyprotein, sequence (P03359 642-1310 limits assumed): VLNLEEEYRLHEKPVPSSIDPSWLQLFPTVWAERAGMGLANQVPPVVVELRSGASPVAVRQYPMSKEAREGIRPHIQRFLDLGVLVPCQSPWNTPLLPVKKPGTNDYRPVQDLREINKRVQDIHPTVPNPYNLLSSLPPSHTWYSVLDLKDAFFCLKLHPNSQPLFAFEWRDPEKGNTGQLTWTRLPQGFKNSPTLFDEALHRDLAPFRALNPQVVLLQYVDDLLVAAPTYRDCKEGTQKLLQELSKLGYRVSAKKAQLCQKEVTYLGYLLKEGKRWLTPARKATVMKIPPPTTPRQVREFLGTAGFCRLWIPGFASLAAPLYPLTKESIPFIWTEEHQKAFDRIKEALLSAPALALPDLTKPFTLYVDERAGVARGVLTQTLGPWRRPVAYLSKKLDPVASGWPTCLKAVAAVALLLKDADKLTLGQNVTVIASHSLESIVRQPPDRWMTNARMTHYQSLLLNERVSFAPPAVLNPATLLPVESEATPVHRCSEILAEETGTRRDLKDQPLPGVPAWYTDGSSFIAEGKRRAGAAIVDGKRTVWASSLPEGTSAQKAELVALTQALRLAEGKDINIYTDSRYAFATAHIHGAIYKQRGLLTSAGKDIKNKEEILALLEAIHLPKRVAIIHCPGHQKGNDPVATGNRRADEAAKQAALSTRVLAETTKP
Gag-Pol polyprotein (Woolly monkey sarcoma virus), sequence (P03359 whole entry): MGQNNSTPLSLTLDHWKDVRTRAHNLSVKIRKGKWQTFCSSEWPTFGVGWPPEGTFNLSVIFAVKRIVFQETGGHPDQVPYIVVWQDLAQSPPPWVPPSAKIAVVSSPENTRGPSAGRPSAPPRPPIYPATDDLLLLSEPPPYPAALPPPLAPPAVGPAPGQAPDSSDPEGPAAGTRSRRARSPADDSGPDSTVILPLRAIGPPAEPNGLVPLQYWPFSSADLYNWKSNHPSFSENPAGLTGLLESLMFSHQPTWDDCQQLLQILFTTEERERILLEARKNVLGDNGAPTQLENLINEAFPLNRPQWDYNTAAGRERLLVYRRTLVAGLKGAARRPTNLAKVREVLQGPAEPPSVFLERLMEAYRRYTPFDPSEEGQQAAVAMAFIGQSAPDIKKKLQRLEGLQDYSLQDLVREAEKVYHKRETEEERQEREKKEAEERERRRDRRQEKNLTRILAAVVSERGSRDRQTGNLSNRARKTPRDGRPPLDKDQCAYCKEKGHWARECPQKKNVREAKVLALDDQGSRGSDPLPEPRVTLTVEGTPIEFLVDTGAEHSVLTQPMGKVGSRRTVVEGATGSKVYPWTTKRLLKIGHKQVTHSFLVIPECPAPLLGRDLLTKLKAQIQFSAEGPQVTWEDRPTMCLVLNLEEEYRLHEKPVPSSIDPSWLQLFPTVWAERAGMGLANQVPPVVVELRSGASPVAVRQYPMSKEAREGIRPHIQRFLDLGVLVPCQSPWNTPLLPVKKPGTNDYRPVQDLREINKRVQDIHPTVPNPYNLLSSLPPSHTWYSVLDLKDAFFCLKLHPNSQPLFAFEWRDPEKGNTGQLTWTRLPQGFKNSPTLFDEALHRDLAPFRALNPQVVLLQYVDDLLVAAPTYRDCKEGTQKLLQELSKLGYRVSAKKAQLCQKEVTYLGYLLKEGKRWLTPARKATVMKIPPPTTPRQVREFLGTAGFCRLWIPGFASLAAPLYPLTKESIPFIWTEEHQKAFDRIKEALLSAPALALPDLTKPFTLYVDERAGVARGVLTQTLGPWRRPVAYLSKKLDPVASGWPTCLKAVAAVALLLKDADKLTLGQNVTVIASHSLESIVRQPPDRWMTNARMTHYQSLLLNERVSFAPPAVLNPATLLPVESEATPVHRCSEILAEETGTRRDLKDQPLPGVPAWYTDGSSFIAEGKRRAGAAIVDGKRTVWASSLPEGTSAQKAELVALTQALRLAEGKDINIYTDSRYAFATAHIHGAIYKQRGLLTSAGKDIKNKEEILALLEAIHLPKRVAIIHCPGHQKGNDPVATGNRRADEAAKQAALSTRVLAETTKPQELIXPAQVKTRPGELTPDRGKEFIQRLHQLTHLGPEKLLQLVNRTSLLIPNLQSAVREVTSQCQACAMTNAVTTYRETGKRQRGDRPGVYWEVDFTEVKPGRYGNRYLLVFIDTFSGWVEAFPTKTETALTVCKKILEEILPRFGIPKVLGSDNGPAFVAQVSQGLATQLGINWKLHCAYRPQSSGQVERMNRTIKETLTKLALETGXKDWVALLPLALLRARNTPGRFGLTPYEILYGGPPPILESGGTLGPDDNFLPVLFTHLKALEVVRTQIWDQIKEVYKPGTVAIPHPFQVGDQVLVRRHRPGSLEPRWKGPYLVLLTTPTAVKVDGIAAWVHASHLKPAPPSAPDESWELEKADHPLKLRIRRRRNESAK

Consider `CCCN(CCC)/N=C/c1cc2c3c4c(C)c(O)c2c(O)c1NC(=O)/C(C)=C\C=C\C(C)C(O)C(C)C(O)C(C)C(OC(C)=O)C(C)C(OC)/C=C/OC(C)(O4)C3=O` (configuration not stated), for which the IC50 in data set [1] was found to be 0.00006500000000000002 M l-1; on DNA polymerase beta (read-out: IC50), 45 µM; on Gag-Pol polyprotein (read-out: IC50), 13.5 µM. Besides, the logP in data set [2] worked out at 3.85. Moreover, the figures for the Log 1/C in data set [3], in data set [4] and in data set [5] were 4.87, 4.35 and 4.19, respectively.
As to `COC1/C=C/OC2(C)Oc3c(C)c(O)c4c(O)c(c(CN5CCNCC5)cc4c3C2=O)NC(=O)/C(C)=C\C=C\C(C)C(O)C(C)C(O)C(C)C(OC(C)=O)C1C` (configuration not stated), the IC50 in data set [1] is 0.003 M l-1; on DNA polymerase beta, 0.0042 M l-1; at Gag-Pol polyprotein, 0.00145 M l-1. Further, in data set [2], the logP was determined as 1.76. The results for the Log 1/C in data set [3], in data set [4] and in data set [5] were 2.84, 2.38 and 2.52, respectively.
As to `CCCCCN(CCCCC)/N=C/c1cc2c3c4c(C)c(O)c2c(O)c1NC(=O)/C(C)=C\C=C\C(C)C(O)C(C)C(O)C(C)C(OC(C)=O)C(C)C(OC)/C=C/OC(C)(O4)C3=O` (configuration not stated), the IC50 in data set [1] was determined as 0.000043 M l-1; at DNA polymerase beta (read-out: IC50), 48 µM; on Gag-Pol polyprotein (read-out: IC50) it was 4.4 µM. In data set [2], the log partition coefficient (logP) amounted to 3.47. For the same compound, the values for the Log 1/C in data set [3], in data set [4] and in data set [5] were 5.36, 4.32 and 4.36, respectively.
Consider `CCCCCCCCO/N=C/c1cc2c3c4c(C)c(O)c2c(O)c1NC(=O)/C(C)=C\C=C\C(C)C(O)C(C)C(O)C(C)C(OC(C)=O)C(C)C(OC)/C=C/OC(C)(O4)C3=O` (configuration not stated), for which the IC50 was determined as 0.000015 M l-1 in data set [1], 13 µM on DNA polymerase beta (read-out: IC50) and 1 µM on Gag-Pol polyprotein (read-out: IC50). Besides, in data set [2], the log partition coefficient (logP) amounted to 5.2. In addition, the Log 1/C in data set [3] was 6; in data set [4] it was 4.89; in data set [5], 4.94.
Turning to `COC1/C=C/OC2(C)Oc3c(C)c(O)c4c(O)c(c(/C=N/N5C(C)CN(Cc6ccccc6)CC5C)cc4c3C2=O)NC(=O)/C(C)=C\C=C\C(C)C(O)C(C)C(O)C(C)C(OC(C)=O)C1C` (configuration not stated), the results for the IC50 (in data set [1]; on DNA polymerase beta (read-out: IC50); on Gag-Pol polyprotein (read-out: IC50)) were 0.000038 M l-1, 21 µM and 12.5 µM, respectively. This compound gave a logP in data set [2] of 4.28. In addition, the Log 1/C turned out to be 4.9 in data set [3], 4.68 in data set [4] and 4.42 in data set [5].
As to `COC1/C=C/OC2(C)Oc3c(C)c(O)c4c(O)c(c(/C=N/N5C(C)CN(Cc6ccc(C#N)cc6)CC5C)cc4c3C2=O)NC(=O)/C(C)=C\C=C\C(C)C(O)C(C)C(O)C(C)C(OC(C)=O)C1C` (configuration not stated), the figures for the IC50 (in data set [1]; on DNA polymerase beta (read-out: IC50); on Gag-Pol polyprotein (read-out: IC50)) were 0.000047 M l-1, 22 µM and 16 µM, respectively. Moreover, the logP in data set [2] was determined as 3.71. The Log 1/C was determined as 4.8 in data set [3], 4.66 in data set [4] and 4.33 in data set [5].
With `COC1/C=C/OC2(C)Oc3c(C)c(O)c4c(O)c(c(/C=N/OC(c5ccccc5)c5ccccc5)cc4c3C2=O)NC(=O)/C(C)=C\C=C\C(C)C(O)C(C)C(O)C(C)C(OC(C)=O)C1C` (configuration not stated), the IC50 in data set [1] amounted to 0.000024 M l-1; on DNA polymerase beta (read-out: IC50) it was 10 µM; on Gag-Pol polyprotein (read-out: IC50) it was 2.5 µM. The same compound had a logP in data set [2] of 4.96. Also, the values for the Log 1/C in data set [3], in data set [4] and in data set [5] were 5.6, 5 and 4.62, respectively.
`COC1/C=C/OC2(C)Oc3c(C)c(O)c4c(O)c(c(/C=N/N5CCCC5)cc4c3C2=O)NC(=O)/C(C)=C\C=C\C(C)C(O)C(C)C(O)C(C)C(OC(C)=O)C1C` (configuration not stated): the figures for the IC50 (in data set [1]; on DNA polymerase beta; on Gag-Pol polyprotein (read-out: IC50)) were 0.00024 M l-1, 0.00024 M l-1 and 17 µM, respectively. In data set [2], this compound came in with a logP of 2.75. Also, the Log 1/C amounted to 4.77 in data set [3], 3.62 in data set [4] and 3.62 in data set [5].
`COC1/C=C/OC2(C)Oc3c(C)c(O)c4c(O)c(c(/C=N/OCCCc5ccccc5)cc4c3C2=O)NC(=O)/C(C)=C\C=C\C(C)C(O)C(C)C(O)C(C)C(OC(C)=O)C1C` (configuration not stated): the IC50 stood at 0.000034 M l-1 in data set [1], 6.6 µM on DNA polymerase beta (read-out: IC50) and 5.6 µM on Gag-Pol polyprotein (read-out: IC50). Besides, the logP in data set [2] is 4.83. The Log 1/C in data set [3] was 5.25; in data set [4] it was 5.18; in data set [5] it was 4.46.
As for `COC1/C=C/OC2(C)Oc3c(C)c(O)c4c(O)c(c(/C=N/NC5CCCCCCCCCCCCCC5)cc4c3C2=O)NC(=O)/C(C)=C\C=C\C(C)C(O)C(C)C(O)C(C)C(OC(C)=O)C1C` (configuration not stated), the figures for the IC50 (in data set [1]; at DNA polymerase beta (read-out: IC50); on Gag-Pol polyprotein (read-out: IC50)) were 0.0000115 M l-1, 15 µM and 0.85 µM, respectively. This compound also registered a lipophilicity (logP) in data set [2] of 6.78. Besides, the Log 1/C was determined as 6.07 in data set [3], 4.82 in data set [4] and 4.94 in data set [5].
`COC1/C=C/OC2(C)Oc3c(C)c(O)c4c(O)c(c(/C=N/N5CCCCCCCCCC5)cc4c3C2=O)NC(=O)/C(C)=C\C=C\C(C)C(O)C(C)C(O)C(C)C(OC(C)=O)C1C` (configuration not stated): the IC50 was 0.000031 M l-1 in data set [1], 22 µM at DNA polymerase beta (read-out: IC50) and 6.6 µM at Gag-Pol polyprotein (read-out: IC50). This compound registered a logP in data set [2] of 4.05. Further, the Log 1/C came out at 5.18 in data set [3], 4.65 in data set [4] and 4.51 in data set [5].

The term logP denotes the decadic logarithm of the partition coefficient of the neutral form, usually between octanol and water.
